RGS4 pot = potentiators or activators of RGS4; HEK293 M3R/inducible RGS4, carbachol calcium flux Fluo4; active compounds read low; B-score at 10 µM; 310,000 compounds, 0.92% hits;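 active = B-score of the integrated calcium signal more than 4 SD below the library mean, with starting fluorescence not abnormally high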;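 also: negative B-score means reduced calcium response which marks RGS4 activation or potentiation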
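System – HEK293 FlpIn-TREx cells, stable M3R, doxycycline-inducible RGS4 · Reagent – ECmax carbachol challenge · Times – compound preincubation 20 min at room temperature before agonist · Technique – Fluo4 fluorescence kinetic imaging of calcium · Measure – B score of integrated Fluo4 ratio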
MrgX1 allo act = allosterically activates human MrgX1 receptor signaling | Q96LB2 | MrgX1-HEK293, Fluo-4 calcium flux, FDSS; active compounds read high | B-score at 10 µM | 310,000 compounds, 0.63% hits;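 active = plate-corrected calcium response at least 3 library SD above typical, normal starting fluorescence, not activating the receptor alone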;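 also: compound read alongside a low EC10 to EC30 dose of BAM8-22 agonist; peak minus trough fluorescence over baseline measured at the second addition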
MrgX1 agonist = activates human MrgX1 receptor signaling; MrgX1-HEK293 cells, Fluo-4 calcium fluorescence, agonist mode; active compounds read high; 310,000 compounds, 0.44% hits; Q96LB2; B-score at 10 µM;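 active = calcium response B-score plate-corrected fluorescence ratio at least 3 library SD, with starting fluorescence B-score inside 5 SD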
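Assay system: stable human MrgX1 HEK293 cell line. Quantity: 15,000 cells per well. Schedule: cells plated overnight, dye loaded 0.5 h 37 °C, 0.5 h room temperature. Detection: Fluo-4 NW calcium-flux fluorescence, kinetic read. Read-out basis: peak-minus-minimum fluorescence over baseline, converted to B scores. Control set: positive and negative control wells on each plate.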
RGS4 block = human RGS4 inhibition; P49798; HEK293 M3R/RGS4 inducible, Fluo-4 calcium flux; active compounds read high; triggered by carbachol at its EC20; B-score at 10 µM; 310,000 compounds, 0.45% hits; AID 463165;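 active = B-score, a plate-corrected calcium signal, over three deviations above library mean, with baseline fluorescence within five deviations of library mean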;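 also: RGS4 expression induced by doxycycline in cells with stable M3 receptor; B-score is computed from the integrated fluorescence ratio over baseline after carbachol; higher B-score means a larger calcium signal and so more RGS4 inhibition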
Target sequence (P49798 whole entry, looked up): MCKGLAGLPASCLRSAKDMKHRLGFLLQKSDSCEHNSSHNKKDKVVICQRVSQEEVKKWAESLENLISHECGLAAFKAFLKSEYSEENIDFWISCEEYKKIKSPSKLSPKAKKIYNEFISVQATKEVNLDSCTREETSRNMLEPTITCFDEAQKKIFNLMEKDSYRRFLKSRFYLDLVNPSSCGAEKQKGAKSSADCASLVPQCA
MrgX1 antagonist = antagonists of human MrgX1 receptor; AID 588676; B-score at 10 µM; 310,000 compounds, 1.3% hits; MRGX1-HEK293 calcium flux, Fluo-4, BAM8-22 antagonism; active compounds read low;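 active = calcium-response B-score plate-corrected more than 3 library SD below zero, starting fluorescence within 5 deviations, no agonist response on first addition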;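 also: peak minus trough fluorescence over baseline after final BAM8-22 challenge near maximal dose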
Active calls of the source: *; i = inactive; . = no result shown. Sampled rows, rich in hits. Any-hit rate of the full collection: about 3.5%.

SMILES | RGS4 pot | MrgX1 allo act | MrgX1 agonist | RGS4 block | MrgX1 antagonist
CCN1CCN(S(=O)(=O)c2cccc3nsnc23)CC1 | i | i | i | i | i
Cc1cc(O)c(/C=N/OCc2ccc(Cl)cc2Cl)c(=O)o1 | i | i | i | i | i
O=C(Nc1ccc(Cl)cc1)[C@@H]1[C@@H]2C(=O)N(c3ccc(Cl)cc3Cl)C(=O)[C@@H]2[C@H]2C=CC=NN21 | i | i | i | i | -5.1*
Cc1ccc(Oc2ncccc2/C=N/OCc2ccc(Cl)c(Cl)c2)cc1 | i | 8.6* | i | i | i
Oc1ccccc1-c1nc(NCC2CCCO2)c2ccccc2n1 (stereo not given) | -8.4* | i | i | i | i
Cc1occc1-c1nnc(SCC(=O)N2CCOCC2)n1CCc1ccccc1 | -7.3* | i | i | i | i
O=C(/C=C/c1ccccc1)c1ccccn1 | i | i | 39* | i | i
COc1ccc(-c2nc(CSCC(=O)NC3CCN(Cc4ccccc4)CC3)c(C)o2)cc1OC | i | i | i | i | i
CC1CN(C(=O)Cn2c(=O)oc3ccccc32)CC(C)O1 (stereo not given) | i | i | i | i | i
C=CCOc1ccc(C2=NOC(C(=O)Nc3ccc4c(c3)OCCO4)C2)cc1OC (stereo not given) | i | i | i | i | i
CCC1CN(C(=O)NCc2ccccc2)c2ccccc2O1 (stereo not given) | i | i | i | i | i
CCCCCCCCC[n+]1cccc2c3ccccc3ccc21 | -8.6* | i | i | i | i
COc1c(C)cccc1C(=O)NC(=S)Nc1ccccc1N1CCCC1 | -7.6* | i | i | i | i
Cc1ccc(CNC(=O)C2CCCN(S(=O)(=O)N3CC(C)CC(C)C3)C2)cc1 (stereo not given) | i | i | i | i | i
CC1=C(C)CS(=O)N(S(=O)(=O)c2ccc(Cl)cc2)C1 (stereo not given) | i | i | 52* | i | i
O=C(NCCc1ccccn1)c1nc(Cn2cc(Br)cn2)no1 | i | i | i | i | i
CC(=O)c1cccc(NC(=O)CCc2nc3sc4c(c3c(=O)[nH]2)CCCC4)c1 | i | i | i | i | i
O=C(O)CCCCCN1C(=O)/C(=C/c2ccncc2)SC1=S | i | i | 32* | i | i
O=C(Nc1ccc(CN2CCCCC2)cc1)c1c(F)c(F)c(F)c(F)c1F | -7.3* | i | i | i | i
Cn1cccc1/C=N/N1CCN(c2ccccc2)CC1 | i | i | i | i | i
CC(=O)NN1C(=O)/C(=C/c2ccc(Br)o2)SC1=S | i | 7.1* | i | i | i
O=[N+]([O-])c1ccc(NC(=S)NCc2ccc(F)cc2)cc1 | i | i | 27* | i | i
COc1ccc(OC)c(-c2csc(NC(=O)c3ccc4c(c3)OCO4)n2)c1 | i | i | i | i | i
N#Cc1ccc(-c2cccs2)nc1SCc1cccnc1 | i | i | i | i | i
CCS(=O)(=O)C1=NSC2=NC(=O)/C(=C\c3ccc(OS(=O)(=O)c4ccccc4)c(OC)c3)C(=N)N21 | i | 33* | i | i | i
SMILES | RGS4 pot | MrgX1 allo act | MrgX1 agonist | RGS4 block | MrgX1 antagonist
CC1CCN(C(=O)c2ccc3c(c2NCCO)C(=O)c2ccccc2C3=O)CC1 | i | 9.9* | i | i | i
Cc1ccccc1NC(=O)CSc1nnc(CNC(=O)c2ccco2)n1C | i | i | i | i | i
O=[N+]([O-])c1ccccc1S(=O)(=O)N1CCN(C2CCN(Cc3ccccc3)CC2)CC1 | -7.3* | i | i | i | i
Cc1ccc(-n2c(SCC(=O)Nc3ccc(N4CCOCC4)cc3)nc3ccccc3c2=O)cc1 | i | i | i | i | i
Cc1ccc([N+](=O)[O-])cc1NC(=O)Nc1onc(C)c1C | i | i | i | i | i
CCN(CC)CC#CCC(O)(c1ccccc1)c1ccc(Br)cc1 (stereo not given) | -7.8* | i | i | i | i
